SMILES strings stand for the structures. Converted amounts (≈) assume the structure as drawn. The source made the active and inactive calls. The calls are words filed in the database; no cut-off is given here. Some results are limits rather than exact numbers.

Data set [1] deals with Hepatitis C virus. The data set can be described thus: Antiviral activity against HCV pseudoparticle harboring HCV envelope protein E1 and E2 and HIV proviral DNA assessed as inhibition of pseudoparticle entry into human Huh7 cells at 5 uM measured after 3 days by luciferase reporter gene assay relative to control. It counts as functional, Hepacivirus hominis. Conditions: Huh-7, 72 h. The procedure, abridged: (§1)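 Huh-7 cells (5 × 10³/well) seeded 24 h, then infected with HCVpp or VSVGpp (HIV pNL4-3 luciferase backbone with HCV E1E2 or VSV G, made in 293T cells) with compound in 1% DMSO at 37 °C. Luciferase read 3 days post-infection. % inhibition = 100 − background-subtracted signal as % of DMSO wells. Duplicates, ≥3 repeats.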
For orientation: In a reporter assay the amount or activity of a reporter protein is the signal.

For data set [2], the system named is Vesicular stomatitis virus. The data set can be described thus: Antiviral activity against VSV pseudoparticle harboring VSV G protein and HIV proviral DNA assessed as inhibition of pseudoparticle entry into human Huh7 cells measured after 3 days by luciferase reporter gene assay. Conditions: Huh-7. Type of data set: functional, cell-based. The procedure, abridged: as §1

Data set [3] in a line: Aqueous solubility of the compound at room temperature measured per 100 ml of solution. Type of data set: physicochemical. Conditions: buffer.
A short description of data set [4]: Aqueous solubility of the compound at 100 ug/ml incubated for 1 hr. It counts as physicochemical. As to conditions: buffer.
Data set [5] has as its system Hepatitis C virus. The data set can be described thus: Antiviral activity against HCV pseudoparticle harboring HCV envelope protein E1, E2 and HIV proviral DNA infected in HuH7 cells assessed as reduction in viral infection at 10 uM preincubated viral particle with cells for 3 hrs followed by test compound addition measured after 72 hrs by luciferase reporter gene assay. Type of data set: functional, Hepacivirus hominis. As to conditions: Huh-7. The procedure, abridged:
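Post-binding format: Huh-7 cells incubated with HCVpp at 4 °C for 3 h, then washed thoroughly to remove unbound virus. Cells were then exposed to compound at 37 °C for 72 h. Luciferase readout, normalised to 0.5% DMSO (final).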

A short description of data set [6]: Selectivity index, ratio of CC50 for MDCK cells to IC50 for HCV pseudoparticle expressing envelope protein E1 and E2 to. It counts as functional. In a few lines: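 SI = MDCK CC50 / HCVpp IC50. The IC50 came from HIV pNL4-3 luciferase pseudoparticles carrying HCV E1E2, made in 293T cells. Huh-7 cells (5 × 10³ per well, seeded 24 h earlier) were infected with compound present at 37 °C, and luciferase was read 3 days later. Inhibition was normalised to DMSO wells minus uninfected background. IC50 values are means of at least three independent determinations.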

The subject of data set [7] is Hepatitis C virus. Briefly: Antiviral activity against HCV pseudoparticle harboring HCV envelope protein E1, E2 and HIV proviral DNA infected in HuH7 cells assessed as reduction in viral infection at 10 uM preincubated cells with test compound for 3 hrs followed by viral infection measured after 72 hrs by luciferase reporter gene assay. It counts as functional, Hepacivirus hominis. As to conditions: Huh-7. The procedure, abridged:
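Pre-treatment format: Huh-7 cells incubated 3 h at 37 °C with compound in DMEM/10% FBS, then washed to remove unbound compound. Cells were then infected with HCVpp at 37 °C for 72 h. Luciferase readout, normalised to 0.5% DMSO (final).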

Data set [8] is described as follows: Cytotoxicity against MDCK cells measured after 48 hrs by alamar blue assay. Type of data set: toxicity, cell-based, Canis lupus familiaris. Conditions: dog. In a few lines: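 MDCK cells were seeded at 1 × 10⁴ per well and allowed to adhere for 16 h at 37 °C in 5% CO₂. Compounds were added at 0.1, 1, 10 and 100, in triplicate, against 1% DMSO controls, for 48 h. AlamarBlue was then added for 2 h and fluorescence read (ex 530, em 590 nm). Percent viability gave CC50.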
In general terms: The colour change of resazurin is a common sign of viable cells or microbes.

For data set [9], the system named is Hepatitis C virus. Briefly: Antiviral activity against HCV pseudoparticle harboring HCV envelope protein E1 and E2 and HIV proviral DNA assessed as inhibition of pseudoparticle entry into human Huh7 cells measured after 3 days by luciferase reporter gene assay. It counts as functional, cell-based, Hepacivirus hominis. As to conditions: Huh-7, 72 h. The procedure, abridged: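 Huh-7 cells infected with HCVpp with compound at six concentrations spanning the nanomolar range upward, 37 °C. Luciferase read 3 days post-infection, normalised to DMSO-only wells minus uninfected background. Each concentration in triplicate. IC50 is the mean of at least three independent determinations.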

In data set [10] the test system is Hepatitis C virus. Briefly: Antiviral activity against HCV pseudoparticle harboring HCV envelope protein E1, E2 and HIV proviral DNA infected in HuH7 cells assessed as reduction in viral infection at 10 uM pretreated with virus for 6 hrs followed by compound addition measured after 72 hrs by luciferase reporter gene assay. Type of data set: functional, Hepacivirus hominis. As to conditions: Huh-7. In a few lines:
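Post-entry format: Huh-7 cells incubated with HCVpp at 37 °C for 6 h to allow entry but not reverse transcription, then washed. Compound added at 37 °C for a further 72 h. Luciferase readout, normalised to 0.5% DMSO (final).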

For data set [11], the system named is Hepatitis C virus. The data set can be described thus: Antiviral activity against HCV pseudoparticle harboring HCV envelope protein E1, E2 and HIV proviral DNA infected in HuH7 cells assessed as reduction in viral infection at 10 uM incubated with virus and compound for 3 hrs by luciferase reporter gene assay. It counts as functional, Hepacivirus hominis. As to conditions: Huh-7, 3 h. The procedure, abridged:
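Pre-binding format: Huh-7 cells incubated with compound plus HCVpp at 4 °C for 3 h to allow virus binding. Readout is a luciferase pseudovirus-entry signal, normalised to 0.5% DMSO (final). An anti-CD81 antibody served as positive control.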

Data set [12] can be described thus: Aqueous solubility of the compound by HPLC method. It counts as physicochemical. Conditions: buffer.

By inhibition is commonly meant the percentage by which the read-out fell short of the control. As for `C=C(C)[C@@H]1CC[C@]2(C(=O)NCc3cn(C[C@H]4O[C@@H]5O[C@H]6[C@H](OC(C)=O)[C@@H](OC(C)=O)[C@@H](O[C@H]7[C@H](OC(C)=O)[C@@H](OC(C)=O)[C@@H](O[C@H]8[C@H](OC(C)=O)[C@@H](OC(C)=O)[C@@H](O[C@H]9[C@H](OC(C)=O)[C@@H](OC(C)=O)[C@@H](O[C@H]%10[C@H](OC(C)=O)[C@@H](OC(C)=O)[C@@H](O[C@H]4[C@H](OC(C)=O)[C@H]5OC(C)=O)O[C@@H]%10COC(C)=O)O[C@@H]9COC(C)=O)O[C@@H]8COC(C)=O)O[C@@H]7COC(C)=O)O[C@@H]6COC(C)=O)nn3)CC[C@]3(C)[C@H](CC[C@@H]4[C@@]5(C)CC[C@H](O)C(C)(C)[C@@H]5CC[C@]43C)[C@@H]12`, the inhibition at 5 µM with Hepatitis C virus [1] turned out to be 60%. In addition, in [2], the inhibition result is “Active”.

Take `C=C(C)[C@@H]1CC[C@]2(C(=O)NCc3cn(C[C@H]4O[C@@H]5O[C@H]6[C@H](O)[C@@H](O)[C@@H](O[C@H]7[C@H](O)[C@@H](O)[C@@H](O[C@H]8[C@H](O)[C@@H](O)[C@@H](O[C@H]9[C@H](O)[C@@H](O)[C@@H](O[C@H]%10[C@H](O)[C@@H](O)[C@@H](O[C@H]4[C@H](O)[C@H]5O)O[C@@H]%10CO)O[C@@H]9CO)O[C@@H]8CO)O[C@@H]7CO)O[C@@H]6CO)nn3)CC[C@]3(C)[C@H](CC[C@@H]4[C@@]5(C)CC[C@H](O)C(C)(C)[C@@H]5CC[C@]43C)[C@@H]12`: the inhibition at 5 µM in the data set with Hepatitis C virus [1] was 60%. For the same compound, in data set [2], the inhibition entry is “Active”.

Turning to `OC[C@H]1O[C@@H]2O[C@H]3[C@H](O)[C@@H](O)[C@@H](O[C@H]4[C@H](O)[C@@H](O)[C@@H](O[C@H]5[C@H](O)[C@@H](O)[C@@H](O[C@H]6[C@H](O)[C@@H](O)[C@@H](O[C@H]7[C@H](O)[C@@H](O)[C@@H](O[C@H]1[C@H](O)[C@H]2O)O[C@@H]7CO)O[C@@H]6CO)O[C@@H]5CO)O[C@@H]4CO)O[C@@H]3CO` [ALFADEX], the solubility in data set [3] is on record as 14.5 g.

Regarding `C=C(C)[C@@H]1CC[C@]2(C(=O)O)CC[C@]3(C)[C@H](CC[C@@H]4[C@@]5(C)CC[C@H](O)C(C)(C)[C@@H]5CC[C@]43C)[C@@H]12` [BETULINIC ACID], the solubility at 1 h in data set [4] worked out at 0.02 µg/mL (≈ 0.0438 µM).

By CC50 is commonly meant the concentration giving 50% cytotoxicity. Lower therefore signals greater toxicity to the cells. A word on the IC50: it is the concentration that inhibits the measured activity by half. `CC1(C)CC[C@]2(C(=O)NCc3cn(C[C@H]4O[C@@H]5O[C@H]6[C@H](O)[C@@H](O)[C@@H](O[C@H]7[C@H](O)[C@@H](O)[C@@H](O[C@H]8[C@H](O)[C@@H](O)[C@@H](O[C@H]9[C@H](O)[C@@H](O)[C@@H](O[C@H]%10[C@H](O)[C@@H](O)[C@@H](O[C@H]4[C@H](O)[C@H]5O)O[C@@H]%10CO)O[C@@H]9CO)O[C@@H]8CO)O[C@@H]7CO)O[C@@H]6CO)nn3)[C@H](O)C[C@]3(C)C(=CC[C@@H]4[C@@]5(C)CC[C@H](O)C(C)(C)[C@@H]5CC[C@]43C)[C@H]2C1`: the inhibition at 5 µM in the data set on Hepatitis C virus [1] turned out to be 95%. For the same compound, the inhibition at 10 µM is greater than 90% in the data set with Hepatitis C virus [5], 10 to 30% in the data set with Hepatitis C virus [7], 10 to 30% in the data set with Hepatitis C virus [10] and 10 to 30% in the data set with Hepatitis C virus [11]. Also, in [6], the “Ratio CC50/IC50” value was greater than 400. This compound returned a CC50 at 48 h in data set [8] greater than 100 µM. In the data set on Hepatitis C virus [9], the IC50 is 0.25 µM.

For the compound `CC(=O)OC[C@H]1O[C@@H]2O[C@H]3[C@H](OC(C)=O)[C@@H](OC(C)=O)[C@@H](O[C@H]4[C@H](OC(C)=O)[C@@H](OC(C)=O)[C@@H](O[C@H]5[C@H](OC(C)=O)[C@@H](OC(C)=O)[C@@H](O[C@H]6[C@H](OC(C)=O)[C@@H](OC(C)=O)[C@@H](O[C@H]7[C@H](OC(C)=O)[C@@H](OC(C)=O)[C@@H](O[C@H]1[C@H](OC(C)=O)[C@H]2OC(C)=O)O[C@@H]7COC(C)=O)O[C@@H]6COC(C)=O)O[C@@H]5Cn1cc(CNC(=O)[C@]25CCC(C)(C)C[C@@H]2C2=CC[C@@H]6[C@@]7(C)CC[C@H](O)C(C)(C)[C@@H]7CC[C@@]6(C)[C@]2(C)C[C@H]5O)nn1)O[C@@H]4COC(C)=O)O[C@@H]3COC(C)=O`, in the data set on Hepatitis C virus [1], the inhibition at 5 µM is 80%. The inhibition at 10 µM with Hepatitis C virus [5] is greater than 90%; in the data set on Hepatitis C virus [7] it was 10 to 30%; in the data set on Hepatitis C virus [10], 10 to 30%; in the data set with Hepatitis C virus [11], 10 to 30%. In addition, in data set [6], the “Ratio CC50/IC50” value is given as greater than 85. The compound further yielded a CC50 at 48 h in [8] greater than 100 µM. The IC50 with Hepatitis C virus [9] is 1.18 µM.

In data set [12], `CC1(C)CC[C@]2(C(=O)O)CC[C@]3(C)C(=CC[C@@H]4[C@@]5(C)CC[C@H](O)C(C)(C)[C@@H]5CC[C@]43C)[C@@H]2C1` [OLEANOLIC_ACID] had a solubility of 0.05 µg/mL (≈ 0.109 µM).

As to `CC1(C)CC[C@]2(C(=O)O)[C@H](O)C[C@]3(C)C(=CC[C@@H]4[C@@]5(C)CC[C@H](O)C(C)(C)[C@@H]5CC[C@]43C)[C@@H]2C1`, in [6], the “Ratio CC50/IC50” value is on record as 11. In data set [8], the midpoint of cytotoxicity, the CC50 at 48 h, lay at 15.4 µM.

(Values after ChEMBL document CHEMBL3877243, “Synthesis and biological evaluation of novel pentacyclic triterpene α-cyclodextrin conjugates as HCV entry inhibitors” (Eur J Med Chem, 2016).)
